Converted amounts (≈) assume the structure as drawn. The source made the active and inactive calls. The rule behind the calls is not given here.
Key:
[1] = Solubility of compound in water at pH 7.3; assay type: physicochemical; conditions: buffer
[2] = tested on: Rattus norvegicus; assay: Inhibition of vascular remodeling activity in Sprague-Dawley rat model of hypoxia-induced pulmonary artery hypertension assessed as reduction in alpha-SMA expression in lungs at 10 mg/kg, po administered daily for 2 weeks by Western blot analysis; assay type: functional, organism-based
In short: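 Lungs came from hypoxic SD rats (10% O2, 4 weeks) dosed orally at 10 mg/kg daily for 14 days. Tissue was homogenised in RIPA buffer with protease and phosphatase inhibitors. 30 µg of protein was run on 10% SDS-PAGE and transferred to PVDF. Blots were probed overnight at 4 °C with anti-α-SMA (1:1000) and anti-β-actin (1:2000) and detected by fluorescence.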

[3] = tested on: Pulmonary Artery Smooth Muscle Cells; assay: Stimulation of sGC in HPASMC assessed as increase in intracellular cGMP level at 100 uM measured after 1 hr in presence of PDE5 inhibitor IBMX by cGMP-d2/europium cryptate reagent based HTRF assay relative to control; assay type: tissue-based; conditions: Homo sapiens, filed as activator
In short: (§1)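 HPASMCs were suspended at 100,000 cells/mL in PBS with 0.2% BSA, with or without 10 µM ODQ. Compounds were added as a 6-point, 10-fold dilution series; the top 2× stock was 200 µM. Incubation was 1 h at room temperature, in triplicate. cGMP-d2 in lysis buffer and europium cryptate were then added for 1 h before HTRF reading. Three independent experiments.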

[4] = Solubility of compound in water at pH 3.5; assay type: physicochemical; conditions: buffer
[5] = tested on: Rattus norvegicus; assay: Inhibition of vascular remodeling activity in Sprague-Dawley rat model of hypoxia-induced pulmonary artery hypertension assessed as reduction in TGFbeta expression in lungs at 10 mg/kg, po administered daily for 2 weeks by Western blot analysis; assay type: functional, organism-based
In short: (§2)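 Hypoxic PAH model in male SD rats (160-200 g) kept at 10% O2 for 4 weeks. Oral dosing at 10 mg/kg daily for 14 days, suspended in 0.5% CMC-Na; control and hypoxia groups received vehicle only. Lungs homogenized in RIPA with protease and phosphatase inhibitors. 30 µg protein run on 10% SDS-PAGE, then PVDF blotting, with β-actin as loading reference. Three independent runs.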

[6] = species: Homo sapiens; assay: Inhibition of CaMKKbeta phosphorylated recombinant human AMPK alpha1/beta1/gamma1 using 1-biotin as substrate incubated for 60 mins by HTRF assay; conditions: time 1.0 hrs
In short: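 Kinase reaction with 0.16 µM STK substrate 1-biotin, 0.8 mmol DTT, 4 mmol MgCl2, 4 µM ATP and compound, started by adding 1 ng/µl CaMKKβ-prephosphorylated AMPK (α1β1γ1). Ran 1 h at 37 °C, then Eu3+-cryptate STK antibody plus 57.5 nmol/L XL-665 for 1 h at room temperature. Activity read as the 665/620 ratio ×10000. Curves averaged from three independent experiments.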

[7] = tested on: Rattus norvegicus; assay: Inhibition of vascular remodeling activity in Sprague-Dawley rat model of hypoxia-induced pulmonary artery hypertension assessed as increase in body weight at 10 mg/kg, po administered daily for 2 weeks; assay type: functional, organism-based
[8] = target: AMP-activated protein kinase, AMPK (Homo sapiens) (UniProt P54646+O43741+P54619+Q9UGJ0+Q9Y478+Q13131+Q9UGI9); assay: Inhibition of AMPK in TGFbeta-induced HPASMC assessed as reduction in cell migration measured after 24 hrs by wound healing assay; assay type: tissue-based; conditions: Pulmonary Artery Smooth Muscle Cells, dose microM 5-10, time 24.0 hrs
In short: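 Wound-healing assay. 5 × 10^4 cells were seeded per well and grown 24 h to near confluence. The monolayer was scratched with a pipette tip and washed with PBS. Cells were then kept in 1% FBS medium with TGF-β (10 ng/mL) or under hypoxia (1% O2, 5% CO2, 94% N2), alone or with compound. Migration ran 24 h at 37 °C, imaged at 0 and 24 h. Mean ± SD from three independent experiments.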

[9] = tested on: Rattus norvegicus; assay: In vivo inhibition of AMPK in Sprague-Dawley rat model of hypoxia-induced pulmonary artery hypertension assessed as reduction in AMPK phosphorylation in lungs at 10 mg/kg, po administered daily for 2 weeks by Western blot analysis; assay type: functional, organism-based; in short: as §2
[10] = Antiproliferative activity against HLF1 cells measured after 48 hrs under hypoxic condition by CCK8 assay; assay type: functional, cell-based; conditions: Homo sapiens, HLF1, 48 h
In short: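 HPASMCs were grown in high-glucose D-MEM with 20% FBS, and HLF1 in D-MEM/F-12 (1:1) with 10% FBS. Cells were seeded for exponential growth, then exposed to a range of compound concentrations for 48 h at 37 °C under hypoxia (1% O2, 5% CO2, 94% N2). CCK-8 was added for 4 h and absorbance read at 490 nm. IC50 came from dose-response curves averaged over three independent experiments.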

[11] = tested on: Pulmonary Artery Smooth Muscle Cells; assay: Stimulation of sGC in HPASMC assessed as increase in intracellular cGMP level at 100 uM measured after 1 hr in presence of PDE5 inhibitor IBMX and sGC inhibitor ODQ by cGMP-d2/europium cryptate reagent based HTRF assay; assay type: tissue-based; conditions: Homo sapiens; in short: as §1
[12] = tested on: Pulmonary Artery Smooth Muscle Cells; assay: Stimulation of sGC in HPASMC assessed as increase in intracellular cGMP level measured after 1 hr in absence of PDE5 inhibitor IBMX and presence of sGC inhibitor ODQ by cGMP-d2/europium cryptate reagent based HTRF assay; assay type: tissue-based; conditions: Homo sapiens, filed as activator; in short: as §1
[13] = tested on: Pulmonary Artery Smooth Muscle Cells; assay: Stimulation of sGC in HPASMC assessed as increase in intracellular cGMP level measured after 1 hr in presence of […] IBMX by cGMP-d2/europium cryptate reagent based HTRF assay; assay type: tissue-based; conditions: Homo sapiens, filed as activator
In short: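 HPASMCs at 100 000 cells/mL in PBS with 1 mM IBMX and 0.2% BSA, with or without 10 µM ODQ. Exposed to a 6-point, 10-fold dilution series (top 200 µM, 2× stock) in triplicate for 1 h at room temperature. cGMP-d2 in lysis buffer and europium cryptate added, then 1 h at room temperature before HTRF reading. Three independent experiments averaged.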

[14] = Effect on total ACC level in lungs of Sprague-Dawley rat model of hypoxia-induced pulmonary artery hypertension at 10 mg/kg, po administered daily for 2 weeks by Western blot analysis; assay type: ADME, organism-based; conditions: in vivo, 336 h; in short: as §2
[15] = tested on: Rattus norvegicus; assay: In vivo stimulation of sGC in Sprague-Dawley rat model of hypoxia-induced pulmonary artery hypertension assessed as increase in phosphorylation levels of VASP in lungs at 10 mg/kg, po administered daily for 2 weeks by Western blot analysis; assay type: functional, organism-based
[16] = tested on: Rattus norvegicus; assay: In vivo stimulation of sGC in Sprague-Dawley rat model of hypoxia-induced pulmonary artery hypertension assessed as […] in PKG1 expression in lungs at 10 mg/kg, po administered daily for 2 weeks by Western blot analysis; assay type: functional, organism-based; in short: as §2
[17] = Protein binding in human plasma; assay type: ADME, cell-free; conditions: read-out: PPB (converted)
[18] = Antiproliferative activity against HLF1 cells assessed as reduction in TGFbeta-induced cell proliferation measured after 48 hrs by CCK8 assay; assay type: functional, cell-based; conditions: Homo sapiens, HLF1, 48 h
In short: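 HPASMCs grown in high-glucose D-MEM with 20% FBS and HLF1 in D-MEM/F-12 (1:1) with 10% FBS. Cells stimulated with TGF-β (10 ng/mL) at 37 °C, 5% CO2, then exposed to a concentration range for 48 h. CCK-8 added for 4 h and absorbance read at 490 nm. IC50 derived from the curves.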

solubility [1]: 0.034 µg/mL (≈ 0.0777 µM) | solubility [4]: 0.028 µg/mL (≈ 0.064 µM) | inhibition [6]: Dose-dependent effect | inhibition [8]: Dose-dependent effect | fraction unbound [17]: 0.002
Compound: Cc1ccccc1COc1nc2c(cc1-c1nc(N)cc(N)n1)c(C)nn2-c1ccccc1
inhibition [2]: Active | Activity [3]: 40% | inhibition [5]: Active | inhibition [7]: Active | inhibition [9]: Active | IC50 [10]: 34.9 µM | Activity [11]: inactive | Activity [12]: Active | Activity [13]: Dose-dependent effect | Activity [14]: Non-Toxic | Activity [15]: Active | Activity [16]: Active | IC50 [18]: 38.5 µM
